# Measurements collected from several papers.
# Target: Casein kinase I isoform alpha-like (CSNK1A1L, Homo sapiens, UniProt Q8N752)
# Residues used in one study (Q8N752 1-337): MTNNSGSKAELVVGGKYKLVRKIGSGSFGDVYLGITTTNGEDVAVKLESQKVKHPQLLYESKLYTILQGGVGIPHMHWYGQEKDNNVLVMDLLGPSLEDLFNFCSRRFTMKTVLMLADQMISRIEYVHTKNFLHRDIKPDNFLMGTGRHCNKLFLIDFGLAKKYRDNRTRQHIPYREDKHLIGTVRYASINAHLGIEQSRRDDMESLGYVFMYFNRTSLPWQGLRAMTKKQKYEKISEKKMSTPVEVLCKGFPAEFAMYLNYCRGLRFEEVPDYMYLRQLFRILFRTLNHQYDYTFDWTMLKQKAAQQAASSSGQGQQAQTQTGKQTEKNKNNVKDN
SMILES,test,conditions,remaining binding
CCCOc1ccc([C@@H]2[C@@H](C(=O)O)[C@H](c3ccc4c(c3)OCO4)CN2CC(=O)Nc2c(CC)cccc2CC)cc1,"cell-free assay, competition with immobilised ligand",1 µM,94%
COc1cnc(Nc2cccc(S(N)(=O)=O)c2)nc1N1CCN(c2ccccc2)CC1,"binding, competition with immobilised ligand",1 µM,96%
Nc1ncc2c(n1)-c1c([nH]c3ccc(C#CC4CC4)cc13)CCCC2,"binding, competition with immobilised ligand",1 µM,99%
C[C@H](c1ccnc(Nc2nc3ccc(-c4cc(N(C)C)ncn4)cc3[nH]2)c1)N1CCN(C(=O)CC(F)(F)F)CC1,"cell-free assay, competition with immobilised ligand",0.1 µM,94%
O=C(NCC1CCOCC1)c1n[nH]cc1NC(=O)c1c(F)cccc1F,"binding, competition with immobilised ligand",1 µM,85%
CCC(=N\O)/C(C)=C/c1ccc(F)cc1,"cell-free assay, competition with immobilised ligand",1 µM,78%
CN(CCCC(F)(F)F)c1nccc(-c2cnn3ncccc23)n1,binding,1 µM,91%
C=CC(=O)N1CCC(C(=O)NCC(=O)N2CCN(c3nc(-c4cnc(N)nc4C(F)F)nc(N4CCOCC4)n3)CC2)CC1,"binding, competition with immobilised ligand",1 µM,100%
CN(C(=O)c1ccccc1)c1cc(N(C)c2ccc3c(c2)CCc2ccc(C(=O)NCCN4CCOCC4)cc2C3=O)ccc1F,"cell-free assay, competition with immobilised ligand",1 µM,100%
O=C(NCCCN1CCOCC1)c1ccc(Nc2nccc(-c3cc4ccccc4s3)n2)cc1,"binding, competition with immobilised ligand",1 µM,91%
CN(C)c1nccc(-c2cnn3ncccc23)n1,binding,1 µM,98%
O=C(c1ccc(Nc2ncc(Cl)c(-c3ccc(Cl)s3)n2)cc1)N1CCC(N2CCCC2)CC1,"binding, competition with immobilised ligand",1 µM,100%
C[C@H]1CCN(c2nccc(-c3cnn4ncccc34)n2)C1,binding,1 µM,100%
C[C@@H](c1ccc(-n2cnc3c(N)ncnc32)cc1)N1CCc2nn(C)c(Cc3ccccc3)c2C1=O,"binding, competition with immobilised ligand",0.1 µM,91%
Cc1c[nH]c2nccc(Oc3c(F)cc(Nc4cc(Cl)nc(N)n4)cc3F)c12,"cell-free assay, competition with immobilised ligand",0.1 µM,89%
N[C@H]1CCN(c2nccc(-c3cnn4ncccc34)n2)C1,binding,1 µM,100%
Cc1cnc(Nc2ccc(C(=O)N3CCC(N4CCCC4)CC3)cc2)nc1-c1cc2ccccc2s1,"binding, competition with immobilised ligand",1 µM,100%
c1cnn2ncc(-c3ccnc(N4CCC45COC5)n3)c2c1,binding,1 µM,68%
N#Cc1ccc(Nc2ccc3[nH]c(=O)[nH]c3c2)c(Cl)c1,"cell-free assay, competition with immobilised ligand",1 µM,100%
F[C@@H]1CCN(c2nccc(-c3cnn4ncccc34)n2)C1,binding,1 µM,100%
c1cncc(-c2cccc(Nc3nccc(NC4CCCCC4)n3)c2)c1,"binding, competition with immobilised ligand",10 µM,92%
